{"source": "paper PMC6639057", "about": "(Investigational new drugs, 2018)", "key": {"advanced solid tumors": {"system": "advanced solid tumors", "experiment": "Tumor response, dose-escalation cohorts", "assay_type": "in vivo, human", "conditions": "for Best overall response: Complete response / Best overall response: Partial response / Best overall response: Progressive disease / Best overall response: Stable disease / Best overall response: Unable to evaluate: Central read, RECIST 1.1", "in_short": "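Adults with refractory advanced solid tumours took the drug orally once each morning on days 1–4 of 14-day cycles, fasting from 2 h predose (water only) until 1 h postdose. Doses were 1–30 mg (and 25 mg) without G-CSF, or 30–50 mg with subcutaneous G-CSF (300 or 480 µg daily). Scans were read centrally by RECIST 1.1 and locally by RECIST 1.0, with GCIG criteria for ovarian tumours.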"}, "Plasma pharmacokinetics": {"experiment": "Plasma pharmacokinetics", "assay_type": "in vivo, human", "conditions": "for AUC(0-t): 40 mg, Mean AUC24h, 40 mg once daily, dose expansion"}, "[1]": {"system": "cell lines from a variety of tumor types including several that were resistant to paclitaxel", "conditions": "preclinical; cited from earlier work"}, "[2]": {"system": "castration-resistant and taxane- or cisplatin/etoposide-resistant prostate cancer", "experiment": "Tumor response, dose-expansion CRPC cohort", "assay_type": "in vivo, human"}, "[3]": {"system": "patients with advanced solid tumors", "experiment": "Dose-limiting toxicities and maximum tolerated dose, dose-escalation phase", "assay_type": "in vivo"}, "[4]": {"system": "breast cancer cell lines with TP53 loss of function mutations", "conditions": "cited from earlier work"}, "[5]": {"conditions": "escalation 30 mg + G-CSF (n = 6)"}, "[6]": {"conditions": "escalation 35 mg + G-CSF (n = 3)"}, "[7]": {"conditions": "escalation 40 mg + G-CSF (n = 11)"}, "[8]": {"conditions": "escalation 50 mg + G-CSF (n = 4)"}, "[9]": {"conditions": "escalation 1, 2, 4, 8 mg (n = 4)"}, "[10]": {"conditions": "Central read, RECIST 1.1, expansion 40 mg + G-CSF, CRPC (n = 12)"}, "[11]": {"conditions": "Local read, RECIST 1.0, expansion 40 mg + G-CSF, CRPC (n = 12)"}}, "note": "Marks after values point to notes of the source that are not given here."}
{"smiles": "Cc1csc(-c2nnc(Nc3ccc(Oc4ncccc4-c4ccnc(N)n4)cc3)c3ccccc23)c1", "note": "[AMG 900]", "values": [{"measurement": "Duration of stable disease, one patient with medullary thyroid cancer", "setting": "advanced solid tumors; 24 mg", "value": "> 3.5", "unit": "years"}, {"measurement": "Tumor response, one patient with clear-cell endometrial cancer", "setting": "advanced solid tumors; 30 mg + G-CSF", "value": "partial response per RECIST 1.0 (local read) that was not confirmed per RECIST 1.1 (central read)"}, {"measurement": "Tumor response, one patient with ovarian cancer", "setting": "advanced solid tumors; 30 mg, RECIST 1.1 and GCIG criteria (central read)", "value": "partial response"}, {"measurement": "Best overall response: Complete response", "setting": "advanced solid tumors; escalation 16 mg (n = 3)", "value": "0 Patients (%)"}, {"measurement": "Best overall response: Partial response", "setting": "advanced solid tumors; escalation 16 mg (n = 3)", "value": "0 Patients (%)"}, {"measurement": "Best overall response: Progressive disease", "setting": "advanced solid tumors; escalation 16 mg (n = 3)", "value": "0 Patients (%)"}, {"measurement": "Best overall response: Stable disease", "setting": "advanced solid tumors; escalation 16 mg (n = 3)", "value": "2 (67) Patients (%)"}, {"measurement": "Best overall response: Unable to evaluate", "setting": "advanced solid tumors; escalation 16 mg (n = 3)", "value": "1 (33) Patients (%)"}, {"measurement": "Best overall response: Complete response", "setting": "advanced solid tumors; escalation 24 mg (n = 6)", "value": "0 Patients (%)"}, {"measurement": "Best overall response: Partial response", "setting": "advanced solid tumors; escalation 24 mg (n = 6)", "value": "0 Patients (%)"}, {"measurement": "Best overall response: Progressive disease", "setting": "advanced solid tumors; escalation 24 mg (n = 6)", "value": "1 (17) Patients (%)"}, {"measurement": "Best overall response: Stable disease", "setting": "advanced solid tumors; escalation 24 mg (n = 6)", "value": "5 (83) Patients (%)"}, {"measurement": "Best overall response: Unable to evaluate", "setting": "advanced solid tumors; escalation 24 mg (n = 6)", "value": "0 Patients (%)"}, {"measurement": "Best overall response: Complete response", "setting": "advanced solid tumors; escalation 25 mg (n = 7)", "value": "0 Patients (%)"}, {"measurement": "Best overall response: Partial response", "setting": "advanced solid tumors; escalation 25 mg (n = 7)", "value": "0 Patients (%)"}, {"measurement": "Best overall response: Progressive disease", "setting": "advanced solid tumors; escalation 25 mg (n = 7)", "value": "1 (14) Patients (%)"}, {"measurement": "Best overall response: Stable disease", "setting": "advanced solid tumors; escalation 25 mg (n = 7)", "value": "4 (57) Patients (%)"}, {"measurement": "Best overall response: Unable to evaluate", "setting": "advanced solid tumors; escalation 25 mg (n = 7)", "value": "2 (29) Patients (%)"}, {"measurement": "Best overall response: Complete response", "setting": "advanced solid tumors; escalation 30 mg (n = 6)", "value": "0 Patients (%)"}, {"measurement": "Best overall response: Progressive disease", "setting": "advanced solid tumors; escalation 30 mg (n = 6)", "value": "1 (17) Patients (%)"}, {"measurement": "Best overall response: Stable disease", "setting": "advanced solid tumors; escalation 30 mg (n = 6)", "value": "3 (50) Patients (%)"}, {"measurement": "Best overall response: Unable to evaluate", "setting": "advanced solid tumors; escalation 30 mg (n = 6)", "value": "1 (17) Patients (%)"}, {"measurement": "Best overall response: Partial response", "setting": "advanced solid tumors; escalation 30 mg (n = 6), patient also had a response by GCIG CA 125 criteria", "value": "1 (17)^b Patients (%)"}, {"measurement": "Best overall response: Complete response", "setting": "advanced solid tumors; [5]", "value": "0 Patients (%)"}, {"measurement": "Best overall response: Partial response", "setting": "advanced solid tumors; [5]", "value": "0 Patients (%)"}, {"measurement": "Best overall response: Progressive disease", "setting": "advanced solid tumors; [5]", "value": "3 (50) Patients (%)"}, {"measurement": "Best overall response: Stable disease", "setting": "advanced solid tumors; [5]", "value": "3 (50) Patients (%)"}, {"measurement": "Best overall response: Unable to evaluate", "setting": "advanced solid tumors; [5]", "value": "0 Patients (%)"}, {"measurement": "Best overall response: Complete response", "setting": "advanced solid tumors; [6]", "value": "0 Patients (%)"}, {"measurement": "Best overall response: Partial response", "setting": "advanced solid tumors; [6]", "value": "0 Patients (%)"}, {"measurement": "Best overall response: Progressive disease", "setting": "advanced solid tumors; [6]", "value": "2 (67) Patients (%)"}, {"measurement": "Best overall response: Stable disease", "setting": "advanced solid tumors; [6]", "value": "1 (33) Patients (%)"}, {"measurement": "Best overall response: Unable to evaluate", "setting": "advanced solid tumors; [6]", "value": "0 Patients (%)"}, {"measurement": "Best overall response: Complete response", "setting": "advanced solid tumors; [7]", "value": "0 Patients (%)"}, {"measurement": "Best overall response: Partial response", "setting": "advanced solid tumors; [7]", "value": "0 Patients (%)"}, {"measurement": "Best overall response: Progressive disease", "setting": "advanced solid tumors; [7]", "value": "2 (18) Patients (%)"}, {"measurement": "Best overall response: Stable disease", "setting": "advanced solid tumors; [7]", "value": "7 (64) Patients (%)"}, {"measurement": "Best overall response: Unable to evaluate", "setting": "advanced solid tumors; [7]", "value": "2 (18) Patients (%)"}, {"measurement": "Best overall response: Complete response", "setting": "advanced solid tumors; [8]", "value": "0 Patients (%)"}, {"measurement": "Best overall response: Partial response", "setting": "advanced solid tumors; [8]", "value": "0 Patients (%)"}, {"measurement": "Best overall response: Progressive disease", "setting": "advanced solid tumors; [8]", "value": "0 Patients (%)"}, {"measurement": "Best overall response: Stable disease", "setting": "advanced solid tumors; [8]", "value": "2 (50) Patients (%)"}, {"measurement": "Best overall response: Unable to evaluate", "setting": "advanced solid tumors; [8]", "value": "2 (50) Patients (%)"}, {"measurement": "Best overall response: Complete response", "setting": "advanced solid tumors; [9]", "value": "0 Patients (%)"}, {"measurement": "Best overall response: Partial response", "setting": "advanced solid tumors; [9]", "value": "0 Patients (%)"}, {"measurement": "Best overall response: Progressive disease", "setting": "advanced solid tumors; [9]", "value": "2 (50) Patients (%)"}, {"measurement": "Best overall response: Stable disease", "setting": "advanced solid tumors; [9]", "value": "2 (50) Patients (%)"}, {"measurement": "Best overall response: Unable to evaluate", "setting": "advanced solid tumors; [9]", "value": "0 Patients (%)"}, {"measurement": "Progressive disease", "setting": "advanced solid tumors; dose-escalation phase (12 patients of 50)", "value": 24, "unit": "%"}, {"measurement": "Stable disease (best response)", "setting": "advanced solid tumors; dose-escalation phase, RECIST 1.1 (29 patients of 50)", "value": 58, "unit": "%"}, {"measurement": "Accumulation based on AUC8h", "setting": "Plasma pharmacokinetics; cycle 1 day 1 to cycle 1 day 4, all dose cohorts", "value": "< 2", "unit": "fold"}, {"measurement": "Tmax", "setting": "Plasma pharmacokinetics; human, plasma, oral", "value": "1 to 3", "unit": "h"}, {"measurement": "half-life", "setting": "Plasma pharmacokinetics; human, plasma, oral", "value": "6 to 9", "unit": "h"}, {"measurement": "AUC(0-t)", "setting": "Plasma pharmacokinetics; human, plasma, oral, CRPC", "value": 7700, "unit": "ng·h/mL"}, {"measurement": "AUC(0-t)", "setting": "Plasma pharmacokinetics; human, plasma, oral, TNBC", "value": 10600, "unit": "ng·h/mL"}, {"measurement": "AUC(0-t)", "setting": "Plasma pharmacokinetics; human, plasma, oral, ovarian cancer cohort", "value": 12900, "unit": "ng·h/mL"}, {"measurement": "Mean exposure (AUC24h) versus dose", "setting": "Plasma pharmacokinetics; oral, 1 to 50 mg", "value": "increased as the dose increased"}, {"measurement": "Proliferation of tumor cell lines", "setting": "[1]", "value": "inhibited the proliferation"}, {"measurement": "Progression-free survival, median (80% CI)", "setting": "[2]; Central read, RECIST 1.1, Kaplan-Meier, expansion 40 mg + G-CSF, CRPC (n = 12)", "value": "32.4 (15.7–39.6) weeks"}, {"measurement": "Best overall response: Complete response", "setting": "[2]; [10]", "value": "0 Patients (%)"}, {"measurement": "Best overall response: Not evaluable (postbaseline scan not readable)", "setting": "[2]; [10]", "value": "2 (17) Patients (%)"}, {"measurement": "Best overall response: Partial response", "setting": "[2]; [10]", "value": "0 Patients (%)"}, {"measurement": "Best overall response: Progressive disease", "setting": "[2]; [10]", "value": "1 (8) Patients (%)"}, {"measurement": "Best overall response: Stable disease", "setting": "[2]; [10]", "value": "9 (75) Patients (%)"}, {"measurement": "Best overall response: Complete response", "setting": "[2]; [11]", "value": "0 Patients (%)"}, {"measurement": "Best overall response: Not evaluable (postbaseline scan not readable)", "setting": "[2]; [11]", "value": "1 (8) Patients (%)"}, {"measurement": "Best overall response: Partial response", "setting": "[2]; [11]", "value": "0 Patients (%)"}, {"measurement": "Best overall response: Progressive disease", "setting": "[2]; [11]", "value": "3 (25) Patients (%)"}, {"measurement": "Best overall response: Stable disease", "setting": "[2]; [11]", "value": "8 (67) Patients (%)"}, {"measurement": "Objective responses", "setting": "[2]; RECIST 1.1, CRPC", "value": "No objective responses"}, {"measurement": "DLTs overall", "setting": "[3]; in vivo", "value": "nine DLTs were reported in eight patients"}, {"measurement": "Maximum tolerated dose (MTD) and recommended phase 2 dose", "setting": "[3]; with G-CSF, daily, 4 days on, 10 days off", "value": 40, "unit": "mg"}, {"measurement": "Maximum tolerated dose (MTD)", "setting": "[3]; with G-CSF, oral, 4 days on/10 days off", "value": 40, "unit": "mg/day"}, {"measurement": "Maximum tolerated dose (MTD)", "setting": "[3]; without G-CSF, daily, 4 days on, 10 days off", "value": 25, "unit": "mg"}, {"measurement": "Maximum tolerated dose (MTD)", "setting": "[3]; without G-CSF, oral, 4 days on/10 days off", "value": 25, "unit": "mg/day"}, {"measurement": "Sensitivity to AMG 900 compared with cell lines without such mutations", "setting": "[4]", "value": "greater sensitivity"}]}
